Results taken from article PMC7275135 (Applied Microbiology and Biotechnology, 2020).
Where a SMILES comes first, the peptide text is derived from it.

Columns and labels:
MEECs = assay: Cytotoxicity, MTT assay; assay type: cell-based, mouse; settings: 256 μg/mL, n = 4
S. aureus CVCC 546 [1] = assay: Membrane depolarization, Rhodamine 123 flow cytometry; assay type: cell-based, Staphylococcus aureus; settings: 2 h, 10^8 CFU/mL
[2] = tested on: LTA-induced cytokines from RAW 264.7; assay: LTA neutralization, cytokine ELISA; assay type: cell-based, mouse; settings: RAW 264.7, LTA-stimulated, 25-μg/mL
[3] = tested on: intracellular S. aureus CVCC 546; assay: Intracellular antimicrobial activity in MEECs; assay type: cell-based, Staphylococcus aureus; settings: 24 h treatment, dose-dependent, colony counting
Procedure, shortened: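 MEECs in antibiotic-free DMEM, seeded at 2.5 × 10^5 cells/mL and grown 24 h, then infected with an equal volume of S. aureus CVCC 546 (2.5 × 10^7 CFU/mL) for 0.5 h. Extracellular bacteria killed with lysostaphin 50 μg/mL for 1 h, then PBS wash.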

S. aureus CVCC 546 [4] = assay: S. aureus-induced endometritis model of mice; assay type: in vivo, mouse; settings: 10-mg/kg
Gram-positive bacteria = assay: MIC range over the Gram-positive strains; assay type: cell-based; settings: S. aureus CVCC 546, S. epidermidis ATCC 12228, S. pneumoniae CVCC 2350, S. suis CVCC 3928
[5] = tested on: S. epidermidis ATCC 12228; assay: MIC, microtiter plate assay; assay type: cell-based, Staphylococcus epidermidis; settings: triplicate

SMILES	cell viability toward MEECs (MEECs)	Rh 123 fluorescence intensity increased by (S. aureus CVCC 546 [1]; 1 × MIC)	Rh 123 fluorescence intensity increased by (S. aureus CVCC 546 [1]; 2 × MIC)	IL-10 increased by [2]	killing of S. aureus CVCC 546 in MEEC cells [3]	histopathology of uteri (H&E) (S. aureus CVCC 546 [4])	MICs (range over strains) (Gram-positive bacteria)	MICs [5]
CN[C@H](CC(C)C)C(=O)N[C@H]1C(=O)N[C@@H](CC(N)=O)C(=O)N[C@H]2C(=O)N[C@H]3C(=O)N[C@H](C(=O)N[C@H](C(=O)O)c4cc(O)cc(O)c4-c4cc3ccc4O)[C@H](O)c3ccc(c(Cl)c3)Oc3cc2cc(c3O[C@@H]2O[C@H](CO)[C@@H](O)[C@H](O)[C@H]2O[C@H]2C[C@](C)(N)[C@H](O)[C@H](C)O2)Oc2ccc(cc2Cl)[C@H]1O [vancomycin]	90.15%	23.1%	26.6%	81.26%	over 99%	Only a small amount of scattered inflammatory cells were observed in part of uterus		
CC[C@H](C)[C@@H]1NC(=O)[C@@H]2CSSC[C@@H](C(=O)N[C@@H](CCCNC(=N)N)C(=O)N[C@@H](CCCCN)C(=O)O)NC(=O)[C@H](CC(N)=O)NC(=O)[C@@H]3CSSC[C@H](NC(=O)[C@H](C)NC(=O)[C@H](C)NC(=O)[C@H](Cc4c[nH]cn4)NC(=O)CNC(=O)[C@H](C(C)C)NC(=O)[C@H](CCCCN)NC(=O)[C@H](Cc4ccccc4)NC(=O)[C@@H]4CCCN4C(=O)[C@H](CO)NC(=O)[C@H](CC(C)C)NC(=O)[C@H](CC(C)C)NC(=O)[C@H](CC(=O)O)NC(=O)[C@@H](NC(=O)[C@@H](NC(=O)[C@H](C)N)[C@@H](C)O)CSSC[C@H](NC(=O)[C@H](Cc4c[nH]c5ccccc45)NC(=O)CNC(=O)CNC(=O)[C@H](CCCNC(=N)N)NC(=O)[C@H](CCCCN)NC(=O)CNC(=O)[C@H](CCCNC(=N)N)NC(=O)[C@H](C)NC1=O)C(=O)N[C@@H](CC(=O)O)C(=O)N[C@@H](CCCCN)C(=O)N[C@@H](CCCNC(=N)N)C(=O)N[C@@H](C)C(=O)N[C@@H](C(C)C)C(=O)N3)C(=O)N[C@@H](C)C(=O)N[C@@H](C)C(=O)N[C@@H](Cc1c[nH]cn1)C(=O)N2 [DLP4] (HELM PEPTIDE1{A.T.C.D.L.L.S.P.F.K.V.G.H.A.A.C.A.A.H.C.I.A.R.G.K.R.G.G.W.C.D.K.R.A.V.C.N.C.R.K}$PEPTIDE1,PEPTIDE1,3:R3-30:R3|PEPTIDE1,PEPTIDE1,16:R3-36:R3|PEPTIDE1,PEPTIDE1,20:R3-38:R3$$$V2.0; N-terminus assumed)	74.14%						3.75~14.99 μM	14.99 µM
